These results are taken from ChEMBL document CHEMBL1146282, “Novel beta-lactam derivatives: potent and selective inhibitors of the chymotrypsin-like activity of the human 20S proteasome” (Bioorg Med Chem Lett, 2007).

A short description of test [1]: Inhibition of chymotrypsin-like activity of human 20S proteasome. In outline:
(§1)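 Human 20S proteasome purified in-house from blood, assayed in vitro with fluorogenic AMC peptides: Suc-Leu-Leu-Val-Tyr-AMC (chymotrypsin-like), Boc-Leu-Arg-Arg-AMC (trypsin-like), Z-Leu-Leu-Glu-AMC (post-glutamyl-peptide hydrolytic-like). Hydrolysis followed by fluorescence rise (ex 355/em 460 nm). IC50 taken from initial linear rates, as inhibitor concentration halving the proteasome-catalysed hydrolysis rate.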

Test [2] is filed under the species Homo sapiens. In words: Selectivity for chymotrypsin-like activity of human 20S proteasome over post-glutamyl-peptide hydrolytic activity of human 20S proteasome.
Test [3] is described as follows: Inhibition of post-glutamyl-peptide hydrolytic activity of human 20S proteasome. In outline: as §1
Test [4] is described as follows: Inhibition of trypsin-like activity of human 20S proteasome. The method in brief: as §1
The species entered for test [5] is Homo sapiens. In words: Inhibition of chymotrypsin at 25 uM.
The species entered for test [6] is Homo sapiens. In words: Inhibition of thrombin at 25 uM.
In the next test the test system is MDA-MB-435. The test can be described thus: Antiproliferative activity against human MDA-MB-435 cells by MTT assay. Type of test: functional, cell-based. In outline: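 MDA-MB-435 human breast carcinoma cells grown in MEM with 10% FCS, penicillin/streptomycin, 4 mM L-glutamine, 1 mM sodium pyruvate, non-essential amino acids and 20 mM Hepes. Compound exposure for 24, 48 or 72 h. Proliferation read by MTT-based CellTiter96 assay.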

The species entered for test [7] is Homo sapiens. In words: Inhibition of calpain at 25 uM.
The species named for test [8] is Homo sapiens. The test can be described thus: Selectivity for chymotrypsin-like activity of human 20S proteasome over trypsin-like activity of human 20S proteasome.

Molecules are shown by their SMILES. The source made the active and inactive calls. The rule behind the calls is not given here.

With `COc1ccc(C[C@H](NC(=O)Cc2cccc(Oc3ccccc3)c2)C(=O)N[C@H](C(=O)N[C@@]2(Cc3ccccc3)CNC2=O)C(C)C)c(OC)c1OC`, the IC50 in [1] was 170 nM. In other words, the sub-micromolar range.
In the case of `COc1ccc(C[C@H](NC(=O)Cc2cccc(Oc3ccccc3)c2)C(=O)N[C@H](C(=O)N[C@]2(CC(C)C)CNC2=O)C(C)C)c(OC)c1OC`, the Ratio was greater than 350 in the test filed under Homo sapiens [2] and 350 in the test listed under Homo sapiens [8]. Moreover, the half-inhibitory concentration (IC50) in test [3] is greater than 100000 nM; in [1] it was 2.5 nM; in test [4] it was 1100 nM; with MDA-MB-435 it was 34 nM. The result in the test listed under Homo sapiens [5], in the test listed under Homo sapiens [6] and in the test listed under Homo sapiens [7] was inactive.
For the compound `CC(C)C[C@@]1(NC(=O)[C@@H](NC(=O)[C@H](Cc2ccccc2)NC(=O)Cc2cccc(Oc3ccccc3)c2)C(C)C)CNC1=O`, the Ratio is greater than 350 in the test filed under Homo sapiens [2] and 350 in the test filed under Homo sapiens [8]. Besides, the IC50 in test [3] is greater than 20000 nM; in [1], 20 nM; with MDA-MB-435 it was 1200 nM. Further, the outcome in the test filed under Homo sapiens [5], in the test listed under Homo sapiens [6] and in the test listed under Homo sapiens [7] was inactive.
In the case of `COc1ccc(C[C@H](NC(=O)OCc2ccccc2)C(=O)N[C@H](C(=O)N[C@]2(Cc3ccccc3)CNC2=O)C(C)C)c(OC)c1OC`, in [1], the IC50 was found to be 5 nM. This lies in the single-digit nanomolar range.
The same measure, in the same setting: next, `COc1ccc(C[C@H](NC(=O)OCc2ccccc2)C(=O)N[C@H](C(=O)N[C@@]2(Cc3ccccc3)CNC2=O)C(C)C)c(OC)c1OC`: 1400 nM; `COc1ccc(C[C@H](NC(=O)Cc2cccc(Oc3ccccc3)c2)C(=O)N[C@H](C(=O)N[C@@]2(CC(C)C)CNC2=O)C(C)C)c(OC)c1OC`: 1300 nM.
Take `COc1ccc(C[C@H](NC(=O)Cc2cccc(Oc3ccccc3)c2)C(=O)N[C@H](C(=O)N[C@]2(Cc3ccccc3)CNC2=O)C(C)C)c(OC)c1OC`: the Ratio was greater than 350 in the test listed under Homo sapiens [2] and 350 in the test listed under Homo sapiens [8]. In addition, the IC50 in test [3] is greater than 20000 nM; in test [1], 1.4 nM; in test [4], 19000 nM; in the test with MDA-MB-435, 32 nM. Besides, the result in the test listed under Homo sapiens [5], in the test filed under Homo sapiens [6] and in the test filed under Homo sapiens [7] was inactive.
`COc1ccc(C[C@H](NC(=O)Cc2cccc(Oc3ccccc3)c2)C(=O)N[C@@H](C(=O)N[C@@]2(Cc3ccccc3)CNC2=O)C(C)(C)C)c(OC)c1OC` came in with an IC50 in test [1] of 4 nM.
The same measure, in the same setting: next, `COc1ccc(C[C@H](NC(=O)Cc2cccc(Oc3ccccc3)c2)C(=O)N[C@H](C(=O)N[C@@]2(Cc3ccccc3)CNC2=O)C(C)(C)C)c(OC)c1OC`: 280 nM; `CC(C)C[C@]1(NC(=O)[C@@H](NC(=O)[C@H](Cc2ccccc2)NC(=O)Cc2cccc(Oc3ccccc3)c2)C(C)C)CNC1=O`: 38000 nM.

In general, IC50 refers to the concentration that gives 50% inhibition.
